Measured values reported in ChEMBL document CHEMBL4340532, “Design, synthesis, and biological evaluation of novel 2'-deoxy-2'-fluoro-2'-C-methyl 8-azanebularine derivatives as potent anti-HBV agents” (Bioorg Med Chem Lett, 2019).

Tests used:
Type in all cases: functional
[1] = system: Hepatitis B virus; assay: Antiviral activity against Hepatitis B virus infected in human HepG2.2.15 cells assessed as inhibition of intracellular HBV DNA replication at 20 uM measured on day 3 by FQ-PCR analysis relative to control; conditions: HepG2.2.15, 72 h
How it was run: (§1)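 HepG2.2.15 cultures were treated at 10, 20 or 40 µM for 3, 6 and 9 days. Both intracellular and extracellular HBV DNA levels were then determined and compared with untreated cells.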

[2] = system: Hepatitis B virus; assay: Antiviral activity against Hepatitis B virus infected in human HepG2.2.15 cells assessed as inhibition of intracellular HBV DNA replication at 10 uM measured on day 3 by FQ-PCR analysis relative to control; conditions: HepG2.2.15, 72 h; how it was run: as §1
[3] = system: Hepatitis B virus; assay: Antiviral activity against Hepatitis B virus infected in human HepG2.2.15 cells assessed as inhibition of intracellular HBV DNA replication at 40 uM measured on day 3 by FQ-PCR analysis relative to control; conditions: HepG2.2.15, 72 h; how it was run: as §1
[4] = system: Hepatitis B virus; assay: Antiviral activity against Hepatitis B virus infected in human HepG2.2.15 cells assessed as inhibition of intracellular HBV DNA replication at 20 uM supplemented with fresh medium containing compound every 3 days for 9 days measured post-last dose by FQ-PCR analysis relative to control; how it was run: as §1
[5] = system: Hepatitis B virus; assay: Antiviral activity against Hepatitis B virus infected in human HepG2.2.15 cells assessed as inhibition of intracellular HBV DNA replication at 10 uM supplemented with fresh medium containing compound every 3 days for 9 days measured post-last dose by FQ-PCR analysis relative to control; how it was run: as §1
[6] = system: Hepatitis B virus; assay: Antiviral activity against Hepatitis B virus infected in human HepG2.2.15 cells assessed as inhibition of intracellular HBV DNA replication at 40 uM supplemented with fresh medium containing compound every 3 days for 9 days measured post-last dose by FQ-PCR analysis relative to control; how it was run: as §1
[7] = system: Hepatitis B virus; assay: Antiviral activity against Hepatitis B virus infected in human HepG2.2.15 cells assessed as inhibition of extracellular HBV DNA replication at 20 uM measured on day 3 by FQ-PCR analysis relative to control; conditions: HepG2.2.15, 72 h; how it was run: as §1
[8] = system: Hepatitis B virus; assay: Antiviral activity against Hepatitis B virus infected in human HepG2.2.15 cells assessed as inhibition of extracellular HBV DNA replication at 10 uM measured on day 3 by FQ-PCR analysis relative to control; conditions: HepG2.2.15, 72 h; how it was run: as §1
[9] = system: Hepatitis B virus; assay: Antiviral activity against Hepatitis B virus infected in human HepG2.2.15 cells assessed as inhibition of extracellular HBV DNA replication at 40 uM measured on day 3 by FQ-PCR analysis relative to control; conditions: HepG2.2.15, 72 h; how it was run: as §1
[10] = system: Hepatitis B virus; assay: Antiviral activity against Hepatitis B virus infected in human HepG2.2.15 cells assessed as inhibition of extracellular HBV DNA replication at 20 uM supplemented with fresh medium containing compound every 3 days for 6 days measured post-last dose by FQ-PCR analysis relative to control; how it was run: as §1
[11] = system: Hepatitis B virus; assay: Antiviral activity against Hepatitis B virus infected in human HepG2.2.15 cells assessed as inhibition of extracellular HBV DNA replication at 40 uM supplemented with fresh medium containing compound every 3 days for 6 days measured post-last dose by FQ-PCR analysis relative to control; how it was run: as §1
[12] = system: Hepatitis B virus; assay: Antiviral activity against Hepatitis B virus infected in human HepG2.2.15 cells assessed as inhibition of extracellular HBV DNA replication at 20 uM supplemented with fresh medium containing compound every 3 days for 9 days measured post-last dose by FQ-PCR analysis relative to control; how it was run: as §1
[13] = system: Hepatitis B virus; assay: Antiviral activity against Hepatitis B virus infected in human HepG2.2.15 cells assessed as inhibition of extracellular HBV DNA replication at 10 uM supplemented with fresh medium containing compound every 3 days for 9 days measured post-last dose by FQ-PCR analysis relative to control; how it was run: as §1
[14] = system: Hepatitis B virus; assay: Antiviral activity against lamivudine-resistant Hepatitis B virus harboring L180M/M204V mutant infected in human HepG2.2.15 cells assessed as inhibition of intracellular HBV DNA replication at 20 uM measured on day 3 by FQ-PCR analysis relative to control; conditions: HepG2.2.15, 72 h
How it was run: (§2)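 Lamivudine-resistant cell line transfected with the L180M/M204V mutant, exposed to 10, 20 or 40 µM for 3, 6 or 9 days. Intracellular and extracellular HBV DNA levels measured.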

[15] = system: Hepatitis B virus; assay: Antiviral activity against lamivudine-resistant Hepatitis B virus harboring L180M/M204V mutant infected in human HepG2.2.15 cells assessed as inhibition of intracellular HBV DNA replication at 10 uM measured on day 3 by FQ-PCR analysis relative to control; conditions: HepG2.2.15, 72 h; how it was run: as §2
[16] = system: Hepatitis B virus; assay: Antiviral activity against lamivudine-resistant Hepatitis B virus harboring L180M/M204V mutant infected in human HepG2.2.15 cells assessed as inhibition of intracellular HBV DNA replication at 40 uM measured on day 3 by FQ-PCR analysis relative to control; conditions: HepG2.2.15, 72 h; how it was run: as §2
[17] = system: Hepatitis B virus; assay: Antiviral activity against lamivudine-resistant Hepatitis B virus harboring L180M/M204V mutant infected in human HepG2.2.15 cells assessed as inhibition of intracellular HBV DNA replication at 20 uM supplemented with fresh medium containing compound every 3 days for 6 days measured post-last dose by FQ-PCR analysis relative to control; how it was run: as §2
[18] = system: Hepatitis B virus; assay: Antiviral activity against lamivudine-resistant Hepatitis B virus harboring L180M/M204V mutant infected in human HepG2.2.15 cells assessed as inhibition of intracellular HBV DNA replication at 10 uM supplemented with fresh medium containing compound every 3 days for 6 days measured post-last dose by FQ-PCR analysis relative to control; how it was run: as §2
[19] = system: Hepatitis B virus; assay: Antiviral activity against lamivudine-resistant Hepatitis B virus harboring L180M/M204V mutant infected in human HepG2.2.15 cells assessed as inhibition of intracellular HBV DNA replication at 20 uM supplemented with fresh medium containing compound every 3 days for 9 days measured post-last dose by FQ-PCR analysis relative to control; how it was run: as §2
[20] = system: Hepatitis B virus; assay: Antiviral activity against lamivudine-resistant Hepatitis B virus harboring L180M/M204V mutant infected in human HepG2.2.15 cells assessed as inhibition of intracellular HBV DNA replication at 10 uM supplemented with fresh medium containing compound every 3 days for 9 days measured post-last dose by FQ-PCR analysis relative to control; how it was run: as §2
[21] = system: Hepatitis B virus; assay: Antiviral activity against lamivudine-resistant Hepatitis B virus harboring L180M/M204V mutant infected in human HepG2.2.15 cells assessed as inhibition of extracellular HBV DNA replication at 20 uM measured on day 3 by FQ-PCR analysis relative to control; conditions: HepG2.2.15, 72 h; how it was run: as §2
[22] = system: Hepatitis B virus; assay: Antiviral activity against lamivudine-resistant Hepatitis B virus harboring L180M/M204V mutant infected in human HepG2.2.15 cells assessed as inhibition of extracellular HBV DNA replication at 10 uM measured on day 3 by FQ-PCR analysis relative to control; conditions: HepG2.2.15, 72 h; how it was run: as §2
[23] = system: Hepatitis B virus; assay: Antiviral activity against lamivudine-resistant Hepatitis B virus harboring L180M/M204V mutant infected in human HepG2.2.15 cells assessed as inhibition of extracellular HBV DNA replication at 20 uM supplemented with fresh medium containing compound every 3 days for 6 days measured post-last dose by FQ-PCR analysis relative to control; how it was run: as §2
[24] = system: Hepatitis B virus; assay: Antiviral activity against lamivudine-resistant Hepatitis B virus harboring L180M/M204V mutant infected in human HepG2.2.15 cells assessed as inhibition of extracellular HBV DNA replication at 20 uM supplemented with fresh medium containing compound every 3 days for 9 days measured post-last dose by FQ-PCR analysis relative to control; how it was run: as §2

Question: Which results are given for `C[C@@]1(F)[C@H](O)[C@@H](CO)O[C@H]1n1nnc2c(Nc3ccc(Cl)cc3F)ncnc21`?
Answer: inhibition at 20 µM [1]: 28.1%; inhibition at 10 µM [2]: 14%; inhibition at 40 µM [3]: 36.8%; inhibition (INH) [4]: 67.4%; inhibition (INH) [5]: 44.2%; inhibition (INH) [6]: 80.2%; inhibition at 20 µM [7]: 24.5%; inhibition at 10 µM [8]: 18.4%; inhibition at 40 µM [9]: 34.7%; inhibition (INH) [10]: 42.6%; inhibition (INH) [11]: 68.9%; inhibition (INH) [12]: 65%; inhibition (INH) [13]: 36.9%; inhibition at 20 µM [14]: 17.5%; inhibition at 10 µM [15]: 5%; inhibition at 40 µM [16]: 31.3%; inhibition (INH) [17]: 41.6%; inhibition (INH) [18]: 22.8%; inhibition (INH) [19]: 65.2%; inhibition (INH) [20]: 36.6%; inhibition at 20 µM [21]: 35.6%; inhibition at 10 µM [22]: 11%; inhibition (INH) [23]: 49.5%; inhibition (INH) [24]: 61.4%
